Assay outcomes: PubChem, The Scripps Research Institute Molecular Screening Center
In the library only some 1.3% were active in any assay of this set; here they are far more common.
ABHD4 inh – ABHD4 inhibitors, primary screen, biochemical, fluorescence polarization, mouse; 370,000 tested, 0.54% active; (Lyso)-N-acylphosphatidylethanolamine lipase (Mus musculus), Q8VD66; AID 720543, 2013; purified mABHD4, FP-Rh probe fluorescence polarization; inhibition, % at 8.92 µM;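 active means inhibition exceeding the mean over every tested compound plus 3 SD, cut at about 30% in these data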;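 further: 0% = plate median of compound wells and 100% = S159A mutant with DMSO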
Target sequence (Q8VD66 whole entry, looked up): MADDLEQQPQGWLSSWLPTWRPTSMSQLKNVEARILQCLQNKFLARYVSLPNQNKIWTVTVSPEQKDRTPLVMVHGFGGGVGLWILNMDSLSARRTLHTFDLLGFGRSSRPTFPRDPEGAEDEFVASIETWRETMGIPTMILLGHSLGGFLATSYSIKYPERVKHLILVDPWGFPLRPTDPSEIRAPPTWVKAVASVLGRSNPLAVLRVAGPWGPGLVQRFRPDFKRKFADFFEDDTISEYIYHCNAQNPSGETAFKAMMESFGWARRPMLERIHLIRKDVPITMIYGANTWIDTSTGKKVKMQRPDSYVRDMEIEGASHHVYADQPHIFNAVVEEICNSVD
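Doses – 8.92 µM, single dose · Material – wild-type mouse ABHD4 protein · Replication – single well per compound (singlicate) · Measure – percent inhibition of probe binding, normalized to plate controls · Schedule – 45 min compound pre-incubation plus 60 min probe step, 25 °C · Detection – fluorescence polarization with parallel and perpendicular emission, 525/598 nm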
DDE Tn7 FP inh – inhibitors of Tn7 peptide binding to fibrin DD(E), primary screen, biochemical, fluorescence polarization, human fibrin, Tn7 probe. Fibrinogen beta chain (Homo sapiens), P02675. FP displacement of FITC-Tn7 peptide from fibrin DD(E); 0% = median of compound wells per plate. inhibition, % at 8.3 µM. 370,000 tested, 0.13% active. AID 720508, 2013;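 active means inhibition above the mean of compounds falling within the control limits plus 3 SD of them, cut at about 14% in these data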;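 further: 0% = plate median of compound wells and 100% = 10 µM Aha-Tn7 peptide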
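Assay system: human fibrin DD(E). Input: DD(E) 2 µM final. Medium: Tris buffer with calcium and detergent, pH 7.8. Compound dosing: single point at 8.3 µM. Timing: 10 min plus 3 h, room temperature. Technique: fluorescence polarization of the labelled Tn7 tracer. Read-out: percent inhibition. Replicates: singlicate testing.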
HTRA1 inhibitor – HTRA1 serine protease inhibitors, primary screen, biochemical, fluorescence polarization, HTS; recombinant HTRA1, FP-rhodamine activity-based probe; inhibition, % at 5.96 µM; AID 504803, 2011; 340,000 tested, 0.5% active; in the data active means inhibition above about 36%;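 further: 0% = enzyme with DMSO and 100% = wells lacking enzyme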
TCR CD3 inh – inhibitors of human TCR-CD3 interaction, primary screen, biochemical, fluorescence, TAMRA-labeled TCR probe. T-cell receptor (TCR). inhibition, % at 9.4 µM. 360,000 tested, 0.37% active. AID 651800, 2012;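 further: recombinant mutant TCR 2C K166C tagged with TAMRA read by polarization; 0% = receptor in buffer alone and 100% = receptor with positive control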
DDE Tn6 FP inh – inhibitors of Tn6 peptide binding to fibrin DD(E), primary screen, biochemical, fluorescence polarization, human fibrin, Tn6 probe. Fibrinogen beta chain (Homo sapiens), P02675. Fibrin DD(E) TRITC-Tn6 fluorescence polarization displacement. inhibition, % at 8.3 µM. 370,000 tested, 0.21% active;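 active means inhibition above a per-campaign cutoff: mean of compounds within control limits plus 3 SD, cut at about 15% in these data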;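 further: 0% = median of all compound wells on the plate and 100% = blocking peptide control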
BSA TAMRA ctr – compounds interfering with TAMRA-BSA probe, counter-screen for TCR-CD3 interaction inhibitor project, biochemical, fluorescence, TAMRA-labeled BSA; TAMRA-labeled BSA probe fluorescence counterscreen; inhibition, % at 9.4 µM; shares compounds with TCR CD3 inh; AID 652035, 2013; 1,200 tested, 10% active; in the data active means inhibition above about 23%;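 further: 0% = buffer low control and 100% = reference high control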
TCR-CD3 conf – TCR-CD3 interaction inhibitors, retest, confirmation, biochemical, fluorescence, TAMRA-labeled TCR probe. TAMRA-labeled TCR probe fluorescence binding assay. shares compounds with TCR CD3 inh. inhibition, % at 9.4 µM. 1,200 tested, 48% active
Starred values were filed as active, the others as inactive; nt = no result given; ! = repeats disagree. Unless noted, no stated cut-off is given here; in the data, active means inhibition above about 19%; inactive means the rest.

SMILES	ABHD4 inh	DDE Tn7 FP inh	HTRA1 inhibitor	TCR CD3 inh	DDE Tn6 FP inh	BSA TAMRA ctr	TCR-CD3 conf
CCOC(=O)c1ccc(NC(=S)P(=O)(c2ccccc2)c2ccccc2)cc1	-3.5	5.7	0.7	-3.5	9.2	nt	nt
O=C(CCCSc1ccccc1)Nc1nc(-c2ccco2)c(-c2ccco2)s1	-0.6	-4.4	-18.7	23.0*	3.9	-10.9	-2.9
O=C(Nc1nccs1)c1cc(-c2ccccn2)nc2c(Cl)cccc12	-9.3	4.0	-8.8	2.0	-12.2	nt	nt
CNC(=O)COC(=O)c1ccc(NC(=O)CC#N)cc1	-4.0	1.5	1.2	0.9	-1.7	nt	nt
CCn1c(SC(C)C(=O)N2CCOCC2)nc2sc(C)c(C)c2c1=O (stereo unspecified)	1.1	5.1	-2.4	-10.7	-0.5	nt	nt
Oc1ccc(-c2cn3c(n2)SCC3)cc1O	23.0	4.1	33.0	37.5*	-0.6	-7.2	32.9*
CCOc1ccc(CCNC(=O)C2=C(C)C(=O)OC23CCCCC3)cc1OCC	1.7	2.7	-0.9	-4.0	-1.5	nt	nt
COc1ccccc1C(=O)NNC(=O)c1ccc(NC(=O)CC(C)C)cc1	-0.7	-5.1	-9.7	30.6*	0.5	0.8	31.9*
Cc1ncc(CO)c2c1Oc1nc(-c3ccccc3)nc(SCC(=O)Nc3cccc(O)c3)c1C2	-97.1	-4.5	-113.3	21.4*	-17.1	3.2	7.4
COc1ccc(OCc2cc(C(=O)N[C@H]3CCCCNC3=O)no2)c(Cl)c1	-1.5	-1.9	0.9	21.4*	10.0	0.7	-0.1
CN(C)S(=O)(=O)c1cccc(NC(=S)NNC(=O)c2cc3ccccc3cc2O)c1	-26.3	-0.3	25.4	23.1*	-13.4	-10.7	12.6
Cn1c(SCC(=O)c2ccc(O)c(O)c2)nnc1-c1cccs1	23.8	1.2	18.0	23.3*	4.0	-11.7	17.1
Cc1c(C(=O)OCC(=O)Nc2cccc(S(N)(=O)=O)c2)oc2c1ccc1ccccc12	-35.8	-6.1	-42.5	25.0*	-7.5	2.5	5.1
CSc1ccccc1OCc1cc(C(=O)N[C@H]2CCCCNC2=O)no1	4.9	-0.2	-8.7	-3.6	8.6	nt	nt
CCn1nc(CC(C)C)cc1C(=O)N1CCCC(Nc2ccc(F)cc2)C1 (stereo unspecified)	-3.0	-6.2	2.9	-2.0	1.0	nt	nt
Cc1[nH][nH]c(=O)c1N=Nc1ccccc1Cl	-4.5	2.1	3.7	-2.0	0.7	nt	nt
Nc1cc(=O)[nH]c(SCC(=O)NNC(=O)c2ccccc2)n1	-0.9	-3.6	0.7	21.6*	4.2	-1.3	5.4
Cc1ccc(-c2[nH]c3cc(C(=O)NCCCn4ccnc4)ccc3c(=O)c2O)cc1	12.9	-6.7	28.6	41.0*	-11.6	-4.6	49.3*
CCCCNC(=O)COC(=O)c1c2c(nc3ccccc13)/C(=C\c1cccs1)CC2	-7.5	2.6	-51.2	-3.0	-13.5	nt	nt
CCCC(=O)OCCNc1cc(SCc2ccco2)c2nonc2c1[N+](=O)[O-]	20.5	3.8	32.3	10.3	-5.9	nt	nt
Cc1cc2c(Nc3cccc(O)c3)ncnc2s1	-0.3	2.6	-3.8	-1.8	-4.4	nt	nt
O=C(NNC(=S)Nc1ccccc1)NNC(=S)Nc1ccccc1	12.0	3.7	14.7	30.2*	0.3	-2.3	17.0
CC(NS(=O)(=O)c1cc2c3c(c1)CCN3C(=O)CC2)c1ccccc1 (stereo unspecified)	-0.7	-5.7	-0.1	-5.0	2.9	nt	nt
O=C(NNC(=O)c1cc2ccccc2cc1O)Nc1ccc(Br)cc1	5.7	-3.1	10.4	22.9*	-5.4	-10.8	21.6*
COc1ccccc1OCC(=O)NNC(=O)CCCC(=O)NNC(=O)COc1ccccc1OC	0.6	-5.2	8.9	25.6*	-5.2	-17.5	4.6
SMILES	ABHD4 inh	DDE Tn7 FP inh	HTRA1 inhibitor	TCR CD3 inh	DDE Tn6 FP inh	BSA TAMRA ctr	TCR-CD3 conf
Cc1csc(NC(=O)CSc2sc3c(O)cc(=O)[nH]c3c2C#N)n1	-1.4	-1.9	-8.0	23.2*	-12.6	-12.0	1.3
CN1CC(c2ccccn2)C2(SC(=S)N(Cc3ccccc3)C2=O)C12C(=O)Nc1ccccc12 (stereo unspecified)	1.5	7.8	5.7	-10.7	-2.2	nt	nt
Cc1cccc(-n2c(O)c(C=Nc3cc(O)ccc3C)c3ccccc3c2=O)n1	0.5	-5.8	-1.8	37.0*	-10.7	-20.9	6.2
COCCN(C(=O)COC(=O)CCOc1cccc(C)c1)c1c(N)n(Cc2ccccc2)c(=O)[nH]c1=O	7.6	-0.8	5.7	1.0	7.3	nt	nt
Cc1ccc(S(=O)(=O)Nc2cccnc2Oc2ccc(Cl)cc2)cc1	-7.2	-3.0	-1.1	-8.6	5.5	nt	nt
Cc1cccc(-n2c(O)c(/C=N/NC(=O)c3ccccc3Cl)c3ccccc3c2=O)n1	-0.1	-6.7	23.9	28.4*	-2.8	-3.5	37.3*
COc1ccccc1N1CCN(CC(=O)c2c[nH]c3ccccc23)CC1	-3.4	2.9	-3.4	2.4	-5.7	nt	nt
O=C(CCNC(=O)c1ccccc1)NNC(=O)c1ccccc1Br	1.0	3.5	-0.4	-0.9	-1.3	nt	nt
O=C(O)c1ccc(/C=N/O)cc1	1.4	1.6	3.6	19.3*	-2.2	1.0	1.3
NS(=O)(=O)c1ccc(N/N=C/C=C/c2ccccc2[N+](=O)[O-])cc1	3.3	-0.1	8.0	1.5	-1.9	nt	nt
CC(=O)c1c(C)[nH]c(C(=O)OCc2nnc(-c3ccc([N+](=O)[O-])cc3)o2)c1C	18.1	-5.3	8.0	26.5*	-0.1	1.8	9.1
O=S(=O)(NCc1cccnc1)c1cc(Cl)ccc1Cl	nt	nt	1.8	nt	nt	nt	nt
Cc1cc([N+](=O)[O-])cc(/C=N\NC(=O)C2COc3ccccc3O2)c1O (stereo unspecified)	3.8	1.8	10.4	31.3*	2.1	-1.4	29.2*
COc1ccccc1/C=C1\SC(=S)N(CCC(=O)NNC(=O)c2ccccc2OC)C1=O	1.6	-0.3	25.2	27.8*	-4.5	-9.5	18.6
CCC(=O)Nc1sccc1C(=O)OC	nt	nt	3.5	nt	nt	nt	nt
CCN(CC)C(=O)[C@H]1CC(CC(=O)NCCCN(C)C)C(=O)N2CCc3c([nH]c4ccc(OC)cc34)[C@]12C (stereo partly specified)	2.1	0.7	2.4	-4.2	0.5	nt	nt
CCN(CC)S(=O)(=O)c1ccc(NC(=O)C2c3ccccc3Oc3ccccc32)cc1	-38.7	-4.3	-77.2	45.5*	-7.6	-0.4	1.7
